Experimental data of several laboratories.
Each line is one published result; the experiments were not run side by side.
Effect on: enzyme activity
Mode: inhibitor
gag-pol reverse transcriptase: Gag-Pol polyprotein, reverse transcriptase (gag-pol, Human immunodeficiency virus type 1 group M subtype B, UniProt P04585)
gag-pol protease: Gag-Pol polyprotein, protease (gag-pol, Human immunodeficiency virus type 1 group M subtype B, UniProt P04585)

`CC(C)(C)n1cc(C#N)c2cc(C=O)cnc21` has an IC50 of greater than 10000 nM (gag-pol reverse transcriptase; FRET).
`O=C1c2c(O)ccc(O)c2C(=O)c2c(NCCNCCO)ccc(NCCNCCO)c21` gave an IC50 of 6300 nM (gag-pol reverse transcriptase).
For `Cc1ccc(-c2cnc3c(c2)c(C#N)cn3Cc2ccccc2)cc1`, the IC50 was greater than 100000 nM (gag-pol reverse transcriptase; FRET).
With `CC(C)C[C@H]1C(OC(C)(C)C)=CC(=O)N1[C@H]1CCN(C2=CC(=O)NC2Cc2ccccc2)C1` (stereo partly shown) the IC50 was 516000 nM (gag-pol protease; fluorescence).
With `CC(=O)c1cc2c(-c3ccc(N(C)C)cc3)c3c(nc2[nH]1)-c1ccccc1C3=O` the IC50 was greater than 10000 nM (gag-pol reverse transcriptase; FRET).
`COc1ccc(S(=O)(=O)N(CC(C)C)C[C@@H](O)[C@@H]2Cc3ccc(cc3)OCC=CCCc3c(O)cccc3C(=O)N2)cc1` gave a Ki of 0.2 nM (gag-pol protease).
For `Cc1cn([C@H]2C[C@H](N=[N+]=[N-])[C@@H](CO[P@](=O)(O)O[P@](=O)(O)OP(=O)(O)O)O2)c(=O)[nH]c1=O`, the IC50 was 185 nM (gag-pol reverse transcriptase).
With `C=CCCc1c(O)cccc1C(=O)N[C@@H](Cc1ccc(OCC=C)cc1)[C@H](O)CN(CC(C)C)S(=O)(=O)c1ccc(OC)cc1` the Ki was 5 nM (gag-pol protease).
`CC(C)CN(C[C@@H](O)[C@H](Cc1ccccc1)NC(=O)O[C@H]1CCO[C@H]2OCC[C@H]21)S(=O)(=O)c1ccc(B(O)O)cc1` has a Ki of 0.0021 nM (gag-pol protease).
For `Oc1cc2c(cc1O)C(c1ccccc1)CNCC2` (racemic), the IC50 was greater than 25000 nM (Gag-Pol polyprotein, integrase (gag-pol, Human immunodeficiency virus type 1 group M subtype B, UniProt P04585)).
For `COc1ccc(S(=O)(=O)N(CC(C)C)C[C@@H](O)[C@H](Cc2ccccc2)NC(=O)OC2CO[C@H]3OCC(F)(F)[C@@H]23)cc1` (stereo partly shown), the Ki was 0.022 nM (gag-pol protease).
For `COc1ccc(S(=O)(=O)N(CC(C)C)C[C@@H](O)[C@@H]2Cc3ccc(cc3)OCCCC=CCCc3c(O)cccc3C(=O)N2)cc1`, the Ki was 10 nM (gag-pol protease).
The IC50 of `CC(C)C[C@H]1C(N2CC[C@H](N3C(=O)C=C(OC(C)(C)C)[C@@H]3C)C2)=CC(=O)N1[C@H]1CCN(C2=CC(=O)N[C@H]2Cc2ccccc2)C1` is reported as 54900 nM (gag-pol protease; fluorescence).
